Assay [1] relates to Rattus norvegicus. The experiment in a line: Antiinflammatory activity in rat assessed as inhibition of carrageenan-induced hind paw edema at 100 mg/kg, po administered 1 hr before carrageenan-challenge measured after 3 hrs.
The target of assay [2] is T1, Prostaglandin G/H synthase 1 (Ovis aries) (UniProt P05979).
T1 sequence (whole entry): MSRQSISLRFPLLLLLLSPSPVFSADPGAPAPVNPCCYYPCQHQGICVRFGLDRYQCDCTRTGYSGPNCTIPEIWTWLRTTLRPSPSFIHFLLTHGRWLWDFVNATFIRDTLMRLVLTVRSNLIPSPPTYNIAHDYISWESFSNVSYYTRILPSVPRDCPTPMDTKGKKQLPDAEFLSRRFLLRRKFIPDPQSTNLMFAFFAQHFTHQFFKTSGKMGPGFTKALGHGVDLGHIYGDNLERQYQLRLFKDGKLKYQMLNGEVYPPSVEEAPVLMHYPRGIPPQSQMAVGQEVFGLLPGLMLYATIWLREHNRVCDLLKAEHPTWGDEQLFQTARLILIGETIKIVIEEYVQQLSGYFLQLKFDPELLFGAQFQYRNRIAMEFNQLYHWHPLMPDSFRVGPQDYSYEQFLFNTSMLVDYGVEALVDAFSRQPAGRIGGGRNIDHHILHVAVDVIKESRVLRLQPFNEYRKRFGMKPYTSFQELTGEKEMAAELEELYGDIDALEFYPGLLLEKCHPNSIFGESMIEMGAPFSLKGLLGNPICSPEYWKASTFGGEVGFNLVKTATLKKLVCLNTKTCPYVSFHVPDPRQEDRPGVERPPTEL
The experiment in a line: Inhibition of ovine COX1 peroxidase activity assessed as appearance of oxidized N,N,N,N'-tetramethyl-p-phenylenediamine by colorimetric analysis relative to control. Further details: concentration or dose not given beside the values. Conditions: concentration not given here. In a few lines:
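Colorimetric ovine COX inhibitor screening kit: assay buffer, heme, COX-1 enzyme and sample (0.1 mM), with peroxidase activity read by absorbance at 590 nm. Percent inhibition = (1 − T/C) × 100, where C is the uninhibited well. Determinations were run in duplicate.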

Assay [3] has as its system Rattus norvegicus. Kind of assay: Antiinflammatory activity in rat assessed as inhibition of carrageenan-induced hind paw edema at 100 mg/kg, po administered 1 hr before carrageenan-challenge measured after 6 hrs.
The subject of assay [4] is Rattus norvegicus. The experiment in a line: Antiinflammatory activity in rat assessed as inhibition of carrageenan-induced hind paw edema at 100 mg/kg, po administered 1 hr before carrageenan-challenge measured after 1 hr. The class given is functional. Put shortly: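 Rats (n = 6 per group) were dosed orally, with the vehicle group given 1% w/v gum acacia at 10 ml/kg p.o. One hour after dosing, 0.1 ml of 1% w/v carrageenan was injected subplantar into the hind paw. Paw volume was measured by plethysmometer volume displacement, immersing the paw to the lateral malleolus, at 1, 3 and 6 h after carrageenan.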

Assay [5] relates to Radical scavenging activity. Kind of assay: Antioxidant activity of the compound assessed as DPPH radical scavenging activity at 100 uM after 20 mins. The class given is functional. Put shortly:
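Sample solution (0.1 mM) was mixed with an equal volume of 0.1 mM DPPH in ethanol. After 20 min at room temperature, DPPH reduction was read as absorbance at 517 nm.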

A short description of assay [6]: Antioxidant activity assessed as superoxide radical scavenging activity at 100 uM after 5 mins by NBT reduction assay. The class given is functional. Put shortly:
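Superoxide scavenging by NBT reduction in buffer (100 mM, pH 7.4) with NBT and sample (0.1 mM). The reaction was started by adding PMS, incubated 5 min at room temperature, and read by absorbance at 560 nm.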

A short description of assay [7]: Antioxidant activity assessed as hydroxyl radical scavenging activity at 100 uM after 5 mins. The class given is functional.

For `COc1cc(OC)c(-c2ccnn2C)c(O)c1C(=O)c1cccc(F)c1`, the Activity in assay [1] stood at 1.2 mL; in assay [3], 1.63 mL; in assay [4], 0.92 mL; in assay [5] it was 34.5%. In addition, the inhibition in assay [2] was 61.7%.

Turning to `COc1cc(OC)c(-c2ccnn2C)c(O)c1C(=O)c1cccc(C(F)(F)F)c1`, the Activity in assay [1] came out at 1.44 mL; in assay [3], 1.55 mL; in assay [4], 0.93 mL; in assay [5] it was 28%. Moreover, the inhibition in assay [2] was 55.8%.

As for `COc1ccc(C(=O)c2c(OC)cc(OC)c(-c3ccnn3C)c2O)cc1`, the Activity in assay [1] amounted to 0.89 mL; in assay [3], 0.99 mL; in assay [4], 0.89 mL; in assay [5], 48.9%. Besides, the inhibition in assay [2] worked out at 61.4%.

For the compound `COc1cc(OC)c(-c2ccnn2C)c(O)c1C(=O)c1ccccc1`, the Activity came to 1.11 mL in assay [1], 1.22 mL in assay [3], 0.81 mL in assay [4] and 36.2% in assay [5]. The inhibition in assay [2] was determined as 57.5%.

Regarding `COc1ccc2c(c1)c(CC(=O)O)c(C)n2C(=O)c1ccc(Cl)cc1` [INDOMETHACIN], the Activity in assay [1] was determined as 0.95 mL; in assay [3], 0.78 mL; in assay [4], 0.86 mL.

As for `COc1cc(OC)c(-c2ccnn2C)c(O)c1C(=O)c1cccc(Cl)c1Cl`, the Activity in assay [1] stood at 1.39 mL; in assay [3], 1.29 mL; in assay [4] it was 0.9 mL; in assay [5], 29.6%. The inhibition in assay [2] is 58.3%.

With `COc1cc(OC)c(-c2ccnn2C)c(O)c1C(=O)c1ccccc1F`, the Activity was 1.06 mL in assay [1], 0.96 mL in assay [3], 1.1 mL in assay [4] and 31.5% in assay [5]. Also, the inhibition in assay [2] is 58.3%.

`O=C1O[C@H]([C@@H](O)CO)C(O)=C1O`: the Activity is 78.3% in assay [6], 52% in assay [7] and 81.5% in assay [5].

`COc1cc(OC)c(-c2ccnn2C)c(O)c1C(=O)c1ccc(F)cc1F`: the Activity is 1.05 mL in assay [1], 1.17 mL in assay [3], 1.12 mL in assay [4] and 43.6% in assay [5]. Besides, the inhibition in assay [2] was 55.8%.

Regarding `COc1cc(OC)c(-c2ccnn2C)c(O)c1C(=O)c1cc(Cl)ccc1Cl`, the Activity in assay [1] stood at 1.1 mL; in assay [3], 1.11 mL; in assay [4], 1.01 mL; in assay [5], 31.2%. Further, the inhibition in assay [2] is 52.4%.

Regarding `COc1cc(OC)c(-c2ccnn2C)c(O)c1C(=O)c1cccc(Br)c1`, the Activity is 1 mL in assay [1], 0.91 mL in assay [3], 0.92 mL in assay [4] and 40.2% in assay [5]. Moreover, the inhibition in assay [2] stood at 59.1%.

Regarding `COc1cc(OC)c(-c2ccnn2C)c(O)c1C(=O)c1ccc(Cl)cc1Cl`, the Activity in assay [1] stood at 1.22 mL; in assay [3], 1.62 mL; in assay [4] it was 0.59 mL; in assay [5], 26.1%. In assay [2], the inhibition is 61.7%.

Source of the values: ChEMBL document CHEMBL2311521, “Design, synthesis, characterization and biological evaluation of novel pyrazole integrated benzophenones” (2013).
